According to ChEMBL document CHEMBL1144236, “Synthesis of 1-arylpiperazyl-2-phenylcyclopropanes designed as antidopaminergic agents: cyclopropane-based conformationally restricted analogs of haloperidol” (Bioorg Med Chem, 2008):

What was measured:
[1] = Displacement of [3H]prazosin from adrenergic alpha1 receptor in ICR mouse brain homogenate; format: tissue-based
Method in brief: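 Brain tissue was homogenized in 19 vol. of 50 mM Tris–HCl pH 7.5 and centrifuged at 40,000g for 15 min, then the pellet was washed once and resuspended in 24 vol. buffer. Homogenate (about 400 protein) was incubated with [3H]prazosin (0.05–1 nM) for 1 h at 20 °C. Binding was ended by rapid filtration, with filter-bound radioactivity counted by liquid scintillation.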

[2] = Displacement of [3H]YM-09151-2 from human dopamine D4.2 receptor in membrane suspensions by liquid scintillation counter
[3] = organism: Homo sapiens; test: Selectivity ratio of Ki for human dopamine D2S receptor to Ki for human dopamine D4.2 receptor
[4] = biological target: D(2) dopamine receptor (Homo sapiens, UniProt P14416); test: Displacement of [3H]YM-09151-2 from human dopamine D2S receptor in membrane suspensions by liquid scintillation counter
Chain of D(2) dopamine receptor (P14416 whole entry): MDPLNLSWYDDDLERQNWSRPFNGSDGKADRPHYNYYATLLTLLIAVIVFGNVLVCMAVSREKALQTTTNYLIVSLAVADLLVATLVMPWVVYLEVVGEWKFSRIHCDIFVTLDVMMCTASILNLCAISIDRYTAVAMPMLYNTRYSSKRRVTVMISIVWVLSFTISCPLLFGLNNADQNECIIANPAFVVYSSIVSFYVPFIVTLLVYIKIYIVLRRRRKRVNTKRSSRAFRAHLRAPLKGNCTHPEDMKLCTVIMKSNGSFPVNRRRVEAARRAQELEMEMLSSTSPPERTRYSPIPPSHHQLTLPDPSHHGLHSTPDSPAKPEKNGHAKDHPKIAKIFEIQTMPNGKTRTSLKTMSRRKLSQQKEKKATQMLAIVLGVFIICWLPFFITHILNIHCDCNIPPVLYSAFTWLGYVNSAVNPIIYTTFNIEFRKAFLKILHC

| Ki [1] [nM] | Ki [2] [nM] | Ratio Ki [3] | Ki [4] [µM] | Structure (SMILES) |
| --- | --- | --- | --- | --- |
| 432 | 130 |  |  | Cc1ccc(N2CCN(C[C@H]3C[C@@H]3c3ccccc3)CC2)c(C)c1 |
|  | 9.32 |  |  | O=C(CCCN1CCC(O)(c2ccc(Cl)cc2)CC1)c1ccc(F)cc1 [HALOPERIDOL] |
| 521 | 897 |  |  | Cc1ccc(N2CCN(C[C@H]3C[C@H]3c3ccccc3)CC2)c(C)c1 |
| 401 | 4660 | > 2.1 | > 10 | Cc1ccc(N2CCN([C@H](C)[C@H]3C[C@]3(C)c3ccccc3)CC2)c(C)c1 |
| 537 | 2050 |  |  | Cc1ccc(N2CCN(C[C@@H]3C[C@@H]3c3ccccc3)CC2)c(C)c1 |
| 906 | 236 | > 42 | > 10 | Cc1ccc(N2CCN(C[C@H]3C[C@]3(C)c3ccccc3)CC2)c(C)c1 |
| 250 | 4190 | > 2.4 | > 10 | Cc1ccc(N2CCN([C@@H](C)[C@H]3C[C@]3(C)c3ccccc3)CC2)c(C)c1 |
